The target of experiment [1] is Adenosine receptor A2a (Homo sapiens, UniProt P29274). Put plainly: Antagonist activity at human adenosine receptor A2a expressed in CHO cell membranes assessed as inhibition of NECA-induced cAMP accumulation incubated for 15 mins in presence of [3H]cAMP by liquid scintillation counting. The class given is functional. In short, it runs like this: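 Stably transfected CHO cells (human A2A or A2B) grown in DMEM-F12 with 10% FCS at 37 °C, 5% CO2. The cells were seeded at 200,000/well, washed after 24 h and held 2 h in HBSS (pH 7.3) with 1 U/ml adenosine deaminase. Ro20-1724 was added to 40 µM final for 15 min, then NECA dilutions ± one fixed test concentration in 2.5% DMSO, in duplicate.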
Background: Changes in cAMP serve as a functional read-out for many G protein-coupled receptors.

Experiment [2] deals with CHO. Description: Selectivity ratio of Ki for recombinant rat adenosine receptor A2b expressed in CHO cell membranes to Ki for recombinant human adenosine receptor A2b expressed in CHO cell membranes. The class given is cell-based.

What is called Kb is the equilibrium dissociation constant of an antagonist, usually derived from a functional assay.

SMILES strings stand for the structures.

Adenosine receptor A2a, sequence (P29274 whole entry): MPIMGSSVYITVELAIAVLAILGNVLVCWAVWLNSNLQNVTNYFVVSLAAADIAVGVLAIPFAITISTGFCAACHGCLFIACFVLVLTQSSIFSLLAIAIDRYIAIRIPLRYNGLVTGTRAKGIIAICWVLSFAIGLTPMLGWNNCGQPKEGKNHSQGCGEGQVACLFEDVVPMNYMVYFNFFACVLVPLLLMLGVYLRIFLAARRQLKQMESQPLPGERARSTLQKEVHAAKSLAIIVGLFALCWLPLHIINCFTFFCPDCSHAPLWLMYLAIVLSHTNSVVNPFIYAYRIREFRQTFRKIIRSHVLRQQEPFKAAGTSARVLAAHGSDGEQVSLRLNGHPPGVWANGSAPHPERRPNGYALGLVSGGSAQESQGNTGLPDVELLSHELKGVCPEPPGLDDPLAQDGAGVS

In the case of `CCN(CC)CCOc1ccc(CCN2CCCn3c2nc2c3c(=O)n(C)c(=O)n2C)cc1`, the antagonist dissociation constant (Kb) in experiment [1] turned out to be 839 nM.
`CCCCn1c(=O)c2c(nc3n2CCCN3CCc2ccc(OCCN(CC)CC)cc2)n(CCCC)c1=O`: the Ratio Ki in experiment [2] came to 10.

(Values after ChEMBL document CHEMBL3826885, “Similarities and differences in affinity and binding modes of tricyclic pyrimido- and pyrazinoxanthines at human and rat adenosine receptors” (Bioorg Med Chem, 2016).)
